From ChEMBL document CHEMBL4118153, “Exploiting polarity and chirality to probe the Hsp90 C-terminus” (Bioorg Med Chem, 2018) come the findings set out here.

Usually EC50 stands for the concentration at which the effect is half-maximal. Low values mean higher potency in that assay, high ones lower potency in that assay.

Activity calls are given as the source filed them. The rule behind the calls is not given here.

Series [1] deals with SK-BR-3. In words: Antiproliferative activity against human SKBR3 cells. In kind it is functional, cell-based. In short, it runs like this: (§1)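 Cells were grown in 1:1 Advanced DMEM/F12 with non-essential amino acids, 2 mM L-glutamine, penicillin/streptomycin and 10% FBS at 37 °C, 5% CO2. They were seeded at 2000/well and left to attach overnight, then exposed to serial compound dilutions (1% DMSO final) for 72 h. Viable cells were read with an […] proliferation kit and normalized to 1% DMSO controls (100%). IC50 came from separate triplicate experiments.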

For series [2], the system named is SK-BR-3. In words: Antiproliferative activity against human SKBR3 cells after 72 hrs by MTS/PMS assay. The conditions noted are these: SK-BR-3, 72 h. In kind it is functional, cell-based. In short, it runs like this:
as §1

For the next series, the system named is MCF7. The series can be described thus: Antiproliferative activity against human MCF7 cells after 72 hrs by MTS/PMS assay. In kind it is functional, cell-based. The settings on record: MCF7, 72 h. Put shortly: as §1
Series [3] has as its target T1, Heat shock protein HSP90 (Homo sapiens, UniProt P07900+P08238). In words: Inhibition of Hsp90 C-terminal domain in human MCF7 cells assessed as effect on heat shock response-induced Hsp90 level at 0.5 to 5 fold antiproliferative EC50 after 24 hrs by Western blot analysis. The settings on record: mcf7, 24 h. In kind it is cell-based. In short, it runs like this:
(§2)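 MCF-7 cells, cultured as for proliferation, were treated for 24 h with compound in DMSO (1% final) or DMSO vehicle. Cells were harvested in cold PBS and lysed on ice for 1 h in RIPA with 1 mM PMSF, 2 mM orthovanadate and protease inhibitors. Lysates were cleared at 14000g, quantified by BCA, and 20 μg protein was run reducing, blotted to nitrocellulose and probed with specific antibodies plus HRP secondary, with chemiluminescent detection.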
For orientation: Immunoblotting shows a protein as a band on a membrane.

Series [4] addresses T1, Heat shock protein HSP90. In words: Inhibition of Hsp90 C-terminal domain in human MCF7 cells assessed as induction of CDK6 degradation at 0.5 to 5 fold antiproliferative EC50 after 24 hrs by Western blot analysis. In kind it is cell-based. In short, it runs like this: as §2
The target of series [5] is T1, Heat shock protein HSP90. The series can be described thus: Inhibition of Hsp90 C-terminal domain in human MCF7 cells assessed as induction of ERalpha degradation at 0.5 to 5 fold antiproliferative EC50 after 24 hrs by Western blot analysis. Type of series: cell-based. In short, it runs like this:
as §2

For series [6], the target named is T1, Heat shock protein HSP90. The series can be described thus: Inhibition of Hsp90 C-terminal domain in human MCF7 cells assessed as induction of Her2 degradation at 0.5 to 5 fold antiproliferative EC50 after 24 hrs by Western blot analysis. Type of series: cell-based. In short, it runs like this: as §2
Series [7] addresses T1, Heat shock protein HSP90. The series can be described thus: Inhibition of Hsp90 C-terminal domain in human MCF7 cells assessed as effect on heat shock response-induced Hsp70 level at 0.5 to 5 fold antiproliferative EC50 after 24 hrs by Western blot analysis. In kind it is cell-based. The conditions noted are these: mcf7, 24 h. Put shortly: as §2

In the series with SK-BR-3 [1], `CO[C@@H]1[C@@H](OC(N)=O)[C@@H](O)[C@H](Oc2ccc3c(O)c(NC(=O)c4ccc(O)c(CC=C(C)C)c4)c(=O)oc3c2C)OC1(C)C` [NOVOBIOCIN] registered an EC50 of 700 µM.

For `COCCN1CCC(Oc2ccc([C@H]3CC[C@H](NC(=O)c4ccc(OC)c(-c5cccc(OC)c5)c4)CC3)cc2)CC1`, the EC50 stood at 0.363 µM in the series with SK-BR-3 [2] and 0.52 µM with MCF7.

As for `COCCN1CCCC(Oc2ccc([C@H]3CC[C@H](NC(=O)c4ccc(OC)c(-c5cccc(OC)c5)c4)CC3)cc2)C1` (stereo partly drawn), the results for the EC50 in the series on SK-BR-3 [2] and with MCF7 were 0.9 µM and 3 µM, respectively.

Take `COc1cccc(-c2cc(C(=O)Nc3cc4ccc(O[C@H]5CC[C@H](N(C)C)CC5)c(C)c4oc3=O)ccc2OC)c1`: the “inhibition (INH)” value at Heat shock protein HSP90 [3] and at Heat shock protein HSP90 [7] was “Not Active” in each case. Further, the inhibition entry on Heat shock protein HSP90 [4], on Heat shock protein HSP90 [5] and at Heat shock protein HSP90 [6] was “Active” each time.

Turning to `COc1cccc(-c2cc(C(=O)Nc3cc4ccc(O[C@H]5CC[C@H](N)CC5)c(C)c4oc3=O)ccc2OC)c1`, the “inhibition (INH)” value on Heat shock protein HSP90 [3] and at Heat shock protein HSP90 [7] was “Not Active” in each case. The inhibition entry at Heat shock protein HSP90 [4], at Heat shock protein HSP90 [5] and at Heat shock protein HSP90 [6] was “Active” in each case.

For `COCCN1CCCC(Oc2ccc3cc(NC(=O)c4ccc(OC)c(-c5cccc(OC)c5)c4)c(=O)oc3c2C)C1` (stereo not drawn), the EC50 in the series on SK-BR-3 [2] worked out at 7 µM; in the series on MCF7 it was 13.3 µM.

Take `COCCN1CCC(Oc2ccc3cc(NC(=O)c4ccc(OC)c(-c5cccc(OC)c5)c4)c(=O)oc3c2C)CC1`: the values for the EC50 in the series with SK-BR-3 [2] and in the series on MCF7 were 4 µM and 2.1 µM, respectively.

For `COc1cccc(-c2cc(C(=O)Nc3cc4ccc(OC5CCN(CCO)CC5)c(C)c4oc3=O)ccc2OC)c1`, the results for the EC50 in the series on SK-BR-3 [2] and with MCF7 were 2.1 µM and 1.9 µM, respectively.

Compound `COc1cccc(-c2cc(C(=O)Nc3cc4ccc(O[C@@H]5OC(C)(C)[C@H](OC)[C@@H](O)[C@H]5O)c(C)c4oc3=O)ccc2OC)c1` displayed an EC50 in the series with SK-BR-3 [1] of 7 µM.

`COc1cccc(-c2cc(C(=O)N[C@H]3CC[C@H](c4ccc(OC5CCN(CCO)CC5)cc4)CC3)ccc2OC)c1`: the results for the EC50 with SK-BR-3 [2] and with MCF7 were 0.285 µM and 0.38 µM, respectively.

On to `COc1cccc(-c2cc(C(=O)N[C@H]3CC[C@H](c4ccc(OC5CCCN(CCO)C5)cc4)CC3)ccc2OC)c1` (stereo partly drawn), for which the values for the EC50 in the series with SK-BR-3 [2] and with MCF7 were 0.45 µM and 0.625 µM, respectively.

Consider `COc1cccc(-c2cc(C(=O)Nc3cc4ccc(OC5CCCN(CCO)C5)c(C)c4oc3=O)ccc2OC)c1` (stereo not drawn), for which the EC50 stood at 1.7 µM in the series on SK-BR-3 [2] and 2.66 µM in the series on MCF7.

On to `COc1cccc(-c2cc(C(=O)Nc3cc4ccc(O[C@H]5CC[C@@H](N)CC5)c(C)c4oc3=O)ccc2OC)c1`, for which the “inhibition (INH)” value at Heat shock protein HSP90 [3] and at Heat shock protein HSP90 [7] was “Not Active” each time. Moreover, the inhibition entry at Heat shock protein HSP90 [4], at Heat shock protein HSP90 [5] and at Heat shock protein HSP90 [6] was “Active” each time.
